Assay results as given in ChEMBL document CHEMBL1152220, “Discovery of a highly orally bioavailable c-5-[6-(4-Methanesulfonyloxyphenyl)hexyl]-2-methyl-1,3-dioxane-r-2-carboxylic acid as a potent hypoglycemic and hypolipidemic agent” (Bioorg Med Chem Lett, 2008).
Each block holds one compound with its values, some of them ahead of it. Activity calls are given as the source filed them. The rule behind the calls is not given here.

How the values were obtained:
[1] = biological target: T1, Peroxisome proliferator-activated receptor alpha (Homo sapiens) (UniProt Q07869); experiment: Agonist activity at human PPARalpha ligand binding domain expressed in human HepG2 cells co-transfected with PPRE3-TK-luc assessed as induction of beta-galactosidase activity at 10 uM by transactivation assay; format: cell-based
T1 sequence (whole entry): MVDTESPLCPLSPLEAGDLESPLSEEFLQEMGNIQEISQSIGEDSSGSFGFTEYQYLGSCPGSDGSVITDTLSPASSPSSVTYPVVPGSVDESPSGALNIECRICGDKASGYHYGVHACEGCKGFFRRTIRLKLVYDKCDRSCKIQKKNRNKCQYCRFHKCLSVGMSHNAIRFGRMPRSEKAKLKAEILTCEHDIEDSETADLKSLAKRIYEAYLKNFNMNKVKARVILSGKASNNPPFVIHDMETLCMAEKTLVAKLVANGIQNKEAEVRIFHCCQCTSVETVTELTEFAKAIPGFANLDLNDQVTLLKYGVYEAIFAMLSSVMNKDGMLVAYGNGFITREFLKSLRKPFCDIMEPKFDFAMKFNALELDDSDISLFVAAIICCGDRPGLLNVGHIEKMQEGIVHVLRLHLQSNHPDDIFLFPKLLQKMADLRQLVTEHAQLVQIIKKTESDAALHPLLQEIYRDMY
Method in brief: (§1)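 HepG2 cells were transfected with a pSG5 vector carrying hPPARα or hPPARγ cDNA and cotransfected with PPRE3-TK-luc. Firefly luciferase was measured with a commercial assay, and β-galactosidase was read on an ELISA reader. Activity is expressed as fold induction. Single-point testing was at 10 µM for hPPARα and 0.2 µM for hPPARγ, with EC50 given elsewhere.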

Mus musculus [2] = experiment: Reduction of triglyceride level in Swiss albino mouse serum at 10 mg/kg/day, po for 6 days relative to control; format: functional; design: scale not given: the % may be the effect or the level left
Method in brief: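 Male Swiss albino mice aged 6–8 weeks were dosed orally at 10 mg/kg/day for 6 days. Serum triglyceride is reported as % change relative to vehicle controls, as the mean of n = 6.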

[3] = biological target: T2, Peroxisome proliferator-activated receptor alpha (Homo sapiens, UniProt Q07869); experiment: Agonist activity at human PPARalpha ligand binding domain expressed in human HepG2 cells co-transfected with PPRE3-TK-luc assessed as induction of beta-galactosidase activity by transactivation assay; format: cell-based
T2 sequence (Q07869 whole entry): T1 sequence (whole entry)
Method in brief: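 HepG2 cells were transfected with a pSG5 vector carrying hPPARα or hPPARγ cDNA and cotransfected with PPRE3-TK-luc. Firefly luciferase was measured with a commercial assay, and β-galactosidase was read on an ELISA reader. Activity is expressed as fold induction.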

[4] = biological target: T3, Peroxisome proliferator-activated receptor gamma (Homo sapiens, UniProt P37231); experiment: (§2) Agonist activity at human PPARgamma ligand binding domain expressed in human HepG2 cells co-transfected with PPRE3-TK-luc assessed as induction of beta-galactosidase activity by transactivation assay; format: cell-based; method in brief: as §1
T3 sequence (P37231 whole entry): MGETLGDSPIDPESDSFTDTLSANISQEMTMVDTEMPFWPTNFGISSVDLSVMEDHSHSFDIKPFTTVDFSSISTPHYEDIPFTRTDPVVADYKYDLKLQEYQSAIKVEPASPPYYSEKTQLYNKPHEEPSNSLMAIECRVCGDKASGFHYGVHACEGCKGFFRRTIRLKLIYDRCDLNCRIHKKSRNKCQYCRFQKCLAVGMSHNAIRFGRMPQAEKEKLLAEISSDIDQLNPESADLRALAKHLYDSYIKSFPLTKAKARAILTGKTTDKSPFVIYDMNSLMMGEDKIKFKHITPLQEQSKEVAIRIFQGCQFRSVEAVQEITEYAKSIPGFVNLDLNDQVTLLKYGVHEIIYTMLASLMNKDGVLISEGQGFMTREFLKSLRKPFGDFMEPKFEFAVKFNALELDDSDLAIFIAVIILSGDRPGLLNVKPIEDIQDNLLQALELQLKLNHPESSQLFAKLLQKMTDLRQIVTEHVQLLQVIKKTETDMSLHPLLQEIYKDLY

Mus musculus [5] = experiment: Hypolipidemic activity in db/db mouse assessed as reduction of triglyceride level at 3 mg/kg/day for 6 days relative to control; format: functional; design: scale not given: the % may be the effect or the level left
Method in brief: (§3)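 Male db/db mice aged 6–8 weeks were dosed daily for 6 days. Plasma glucose and triglycerides were measured, and results are reported as % change relative to vehicle-treated controls.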

Mus musculus [6] = experiment: Hypoglycemic activity in db/db mouse assessed as reduction of plasma glucose level at 3 mg/kg/day for 6 days relative to control; format: functional; design: scale not given: the % may be the effect or the level left; method in brief: as §3
Rattus norvegicus [7] = experiment: Hypolipidemic activity in high cholesterol fed Sprague-Dawley rat assessed as effect on HDL-C level at 3 mg/kg/day for 4 days relative to control
Rattus norvegicus [8] = experiment: Hypolipidemic activity in high cholesterol fed Sprague-Dawley rat assessed as reduction of LDL-C level at 3 mg/kg/day for 4 days relative to control; design: scale not given: the % may be the effect or the level left
Rattus norvegicus [9] = experiment: Hypolipidemic activity in high cholesterol fed Sprague-Dawley rat assessed as reduction of triglyceride level at 3 mg/kg/day for 4 days relative to control; design: scale not given: the % may be the effect or the level left
Rattus norvegicus [10] = experiment: Hypolipidemic activity in high cholesterol fed Sprague-Dawley rat assessed as reduction of total cholesterol level at 3 mg/kg/day for 4 days relative to control; design: scale not given: the % may be the effect or the level left
[11] = Tmax in Wistar rat at 30 mg/kg, po; format: ADME, organism-based; design: dose 30 mg/kg, route oral; details: in vivo
[12] = (§4) Cmax in Wistar rat at 30 mg/kg, po; format: ADME, organism-based; design: dose 30 mg/kg, route oral; details: Wistar, in vivo
[13] = Half life in Wistar rat at 30 mg/kg, po; format: ADME, organism-based; design: dose 30 mg/kg, route oral; details: in vivo
[14] = (§5) AUC (0 to infinity) in Wistar rat at 30 mg/kg, po; format: ADME, organism-based, Plasma; design: time infinity, dose 30 mg/kg, route oral; details: Wistar, plasma
[15] = biological target: T4, Peroxisome proliferator-activated receptor gamma (Homo sapiens) (UniProt P37231); experiment: as §2; format: cell-based; method in brief: as §1
T4 sequence (whole entry): T3 sequence (P37231 whole entry)

Rattus norvegicus [16] = experiment: as §4; format: ADME, organism-based; design: dose 30 mg/kg, route oral; details: in vivo
Rattus norvegicus [17] = experiment: as §5; format: ADME, organism-based, Plasma; design: time infinity, dose 30 mg/kg, route oral; details: in vivo

SMILES: C[C@]1(C(=O)O)OC[C@@H](CCCCc2ccc(O)cc2)CO1
fold change (FC) [1]: 1.2
Activity (Mus musculus [2]): -15%

SMILES: CS(=O)(=O)Oc1ccc(CCCCCC[C@H]2CO[C@@](C)(C(=O)O)OC2)cc1
Activity (Mus musculus [2]): -71%
EC50 [3]: 15 µM
EC50 [4]: 15 µM
Activity (Mus musculus [5]): -50%
Activity (Mus musculus [6]): -53%
Tmax [11]: 4 h
Cmax [12]: 127 µg/mL
half-life [13]: 12 h
AUC(0-inf) [14]: 1490 µg·h/mL
Activity (Rattus norvegicus [7]): 51%
Activity (Rattus norvegicus [8]): -46%
Activity (Rattus norvegicus [9]): -63%
Activity (Rattus norvegicus [10]): -56%

SMILES: C[S+]([O-])c1ccc(CCCC[C@H]2CO[C@@](C)(C(=O)O)OC2)cc1 (stereo not given in full)
fold change (FC) [1]: 2
Activity (Mus musculus [2]): -12%

SMILES: C[C@]1(C(=O)O)OC[C@@H](CCCCc2ccc(F)cc2)CO1
fold change (FC) [1]: 2.3
Activity (Mus musculus [2]): -9%

SMILES: CS(=O)(=O)Oc1ccc(CCCC[C@H]2CO[C@@](C)(C(=O)O)OC2)cc1
fold change (FC) [1]: 3
Activity (Mus musculus [2]): -32%
EC50 [3]: 20 µM
Activity [15]: inactive

SMILES: C[C@]1(C(=O)O)OC[C@@H](CCCCc2ccc(OCc3ccccc3)cc2)CO1
fold change (FC) [1]: 2.3
Activity (Mus musculus [2]): -25%

SMILES: CS(=O)(=O)Oc1ccc(CCCCC[C@H]2CO[C@@](C)(C(=O)O)OC2)cc1
Activity (Mus musculus [2]): -28%
EC50 [3]: 2.5 µM
Activity [15]: inactive

More lines, main results first:

EC50 [3]: 0.82 µM
EC50 [4]: 0.013 µM
SMILES: CCO[C@@H](Cc1ccc(OCCc2ccc(OS(C)(=O)=O)cc2)cc1)C(=O)O [TESAGLITAZAR]
Activity (Mus musculus [2]): -79%
Activity (Mus musculus [5]): -60%
Activity (Mus musculus [6]): -54%
Activity (Rattus norvegicus [7]): 18%
Activity (Rattus norvegicus [8]): -31%
Activity (Rattus norvegicus [9]): -51%
Activity (Rattus norvegicus [10]): -59%

fold change (FC) [1]: 4
SMILES: CSc1ccc(CCCC[C@H]2CO[C@@](C)(C(=O)O)OC2)cc1
Activity (Mus musculus [2]): -14%

fold change (FC) [1]: 1
SMILES: CS(=O)(=O)c1ccc(CCCC[C@H]2CO[C@@](C)(C(=O)O)OC2)cc1
Activity (Mus musculus [2]): -7%

fold change (FC) [1]: 3.3
SMILES: Cc1cccc(Nc2cc(Cl)nc(SCC(=O)O)n2)c1C

fold change (FC) [1]: 2.6
SMILES: C[C@]1(C(=O)O)OC[C@@H](CCCCc2ccc(Cl)cc2)CO1
Activity (Mus musculus [2]): -10%

fold change (FC) [1]: 2.5
SMILES: COc1ccc(CCCC[C@H]2CO[C@@](C)(C(=O)O)OC2)cc1
Activity (Mus musculus [2]): -11%

fold change (FC) [1]: 3.2
SMILES: Cc1ccc(CCCC[C@H]2CO[C@@](C)(C(=O)O)OC2)cc1
Activity (Mus musculus [2]): -22%

EC50 [4]: 7 µM
Tmax [11]: 0.67 h
Cmax (Rattus norvegicus [16]): 41 µg/mL
half-life [13]: 1.5 h
AUC (Rattus norvegicus [17]): 99 µg·h/mL
SMILES: Cc1ccc(-c2nc(CCCC[C@H]3CO[C@@](C)(C(=O)O)OC3)c(C)o2)cc1
Activity (Mus musculus [2]): -67%
Activity (Mus musculus [5]): -54%
Activity (Mus musculus [6]): -44%
Activity (Rattus norvegicus [7]): 88%
Activity (Rattus norvegicus [8]): -68%
Activity (Rattus norvegicus [9]): -54%
Activity (Rattus norvegicus [10]): -49%
